# Measured values taken from ChEMBL document CHEMBL4513216, “Probing the Open Global Health Chemical Diversity Library for Multistage-Active Starting Points for Next-Generation Antimalarials” (ACS Infect Dis, 2020).
# Assay: Toxicity liver stage against HepG2, at 10uM
# Type: cell-based
# Parameters: test concentration 10 uM, cell line HepG2-A16-CD81EGFP
# Conditions: human, HepG2-A16-CD81EGFP cells; read-out: INHIBITION
# Summary of the method: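 Uninfected HepG2-A16-CD81EGFP cells, 3 × 10^3 per well, 1536-well, plated on prespotted compound at 10 μM final, parasite-free screening media added to match infected plates; puromycin 10 μM positive, DMSO 0.5% negative; run in parallel with 48 h PbLuc assay at 37 °C, 5% CO2; viability by CellTiter-Glo luminescence, normalized to controls.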
row,SMILES,cytotoxicity at 10 µM
1,CCc1csc(C2CCCN(C(=O)c3ccc(=O)n(C)n3)C2)n1 (stereo unspecified),-44.1%
2,CCn1ccc(-c2cc(NCCCOc3cccc(C)c3)nc(C)n2)n1,-5.65%
3,Cc1cc(=O)n2ncnc2n1CC(O)COCc1ccccc1Cl (stereo unspecified),3.52%
4,CCC(C)C(=O)Nc1ccc2oc(=O)n(CCN(C)C)c2c1 (stereo unspecified),-14.8%
5,Cc1ccc(N2CCC3(CCCN(C(=O)c4cnccn4)C3)C2)nn1 (stereo unspecified),1.14%
6,O=c1ccc(-c2ccccc2F)nn1CCN1CCCS1(=O)=O,-10%
7,CN(Cc1ccc(O)cc1)C(=O)NCc1nnc2n1CCCCC2,-11.1%
8,CC(=O)NCCC(=O)NCCCOc1c(C)cccc1C,-4.81%
9,OCc1cn(Cc2cccc(C(F)(F)F)c2)nn1,8.02%
10,CCCc1cc(C(=O)NC(COC)c2ccnn2C)no1 (stereo unspecified),-6.14%
11,CC(c1cccc(Cl)c1)N(C)Cc1nc2c(cnn2C)c(=O)[nH]1 (stereo unspecified),-10.5%
12,CCO[C@H]1CN(C(=O)c2ccc3c(c2)OCO3)[C@@H]2COC[C@H]12,-130%
13,Cc1noc(C)c1CN1CCOC2(CCCN(c3ccccn3)C2)C1 (stereo unspecified),11.6%
14,c1csc(-c2nc(CN3CCN(c4cnccn4)CC3)co2)c1,-5.67%
15,Cc1nc2n(n1)CC(NCCC(=O)Nc1cc(C)on1)CC2 (stereo unspecified),-10.5%
16,O=C(c1ccccc1-c1nnn[nH]1)N1CCOC(C(F)(F)F)C1 (stereo unspecified),-1.67%
17,Cc1[nH]ncc1CCCNC(=O)N1CCN2CCCCC2C1 (stereo unspecified),5.8%
18,Cc1ccc(C(=O)NCC(C)CN2CCCC2=O)c(=O)[nH]1 (stereo unspecified),-8.57%
19,CCc1ccc(CN2CCN(CCOC)[C@@H]3CS(=O)(=O)C[C@@H]32)cc1,-5.72%

row,SMILES,cytotoxicity at 10 µM
1,CS(=O)(=O)NCCCN1CCCC1Cc1ccccc1 (stereo unspecified),-11.7%
2,O=C(c1csc(-c2ncccn2)n1)N1CCN(C2CCCC2)CC1,4.87%
3,Cc1ccc([C@]2(O)CC[C@H]3CN(Cc4ccccc4F)C[C@H]32)nc1,-12.8%
4,Cc1ccc2c(c1)C(NC(=O)N(C)C)CC21CCN(C)CC1 (stereo unspecified),10.4%
5,CC(C)(NC(=O)Cc1ccccc1F)C(=O)O,3.13%
6,O=C(c1ccnnc1)N1CCC2(CCN(c3ccsc3)C2=O)C1 (stereo unspecified),-139%
7,COC1CCN(CCNC(=O)NC(C)c2cccc(Cl)c2)CC1 (stereo unspecified),-2.46%
8,O=C(c1cccnc1)N(CCO)Cc1cc(Br)ccc1F,12.7%
9,Nc1nc2c(c(NCc3cnc4c(c3)CCC4)n1)CCNC2,1.98%
10,CN(CC(=O)N1CCC(C(O)c2ccccc2)CC1)c1cnccn1 (stereo unspecified),-2.9%
11,c1cc(COC[C@]23COC[C@H]2CN(CC2CCC2)C3)ccn1,-77.1%
12,CCCNC(=O)c1cncc(CC2CCCN(C)C2)c1 (stereo unspecified),-16%
13,O=C(Nc1ccccc1)N1CCN(Cc2noc(C3CC3)n2)CC1,2.82%
14,CC(C)CCN(CCC(C)C)Cc1nc2c(cnn2C)c(=O)[nH]1,-5.57%
15,O=C(CCNc1ncccn1)NCc1cccc(OC(F)F)c1,-1.75%
16,O=C(c1cncc(Br)c1)N1CCCc2c(F)cc(F)cc21,2.81%
17,COCCCC(=O)N1CCC(Nc2cccnn2)CC1,-3.69%
18,COCCN1CCC(NCc2c(F)cccc2F)C1 (stereo unspecified),-5.95%
19,Cc1ccc(C(=O)N2CCc3c(CNS(C)(=O)=O)cncc3C2)o1,-11.3%

row,SMILES,cytotoxicity at 10 µM
1,CN(C)CC1CN(Cc2cccc(C#N)c2)Cc2nccn2C1 (stereo unspecified),-124%
2,CC(=O)N1CCC(c2cccc(NC3CCOCC3)n2)CC1,13.3%
3,CC(C)Nc1nc2c(c(NC3CC3)n1)CCN(C(=O)C1CCOC1)CC2 (stereo unspecified),-145%
4,Cc1cccc(CNC(=O)N(CCCO)C2CCc3ccccc32)n1 (stereo unspecified),-10.5%
5,Fc1cnc(N2CC[C@@H]3OC(COCc4cccnc4)CC[C@@H]32)nc1 (stereo partly specified),9.94%
6,CCN(Cc1ccco1)C(C)c1nc(C)no1 (stereo unspecified),-10.1%
7,Cn1cc(Br)c(C(=O)NCCn2cc(Br)cn2)n1,-13.3%
8,CS(=O)(=O)c1nccn1CCOc1ccccc1F,4.05%
9,COCCNc1c(-c2ccc(C)cc2)c(=O)c1=O,-5.15%
10,Cc1ccc(Sc2ccc(N3CCCC(C(=O)O)C3)nn2)cc1 (stereo unspecified),-8.71%
11,c1cc(CN2CCSC3(CCCCC3)C2)no1,0.807%
12,CCC(C)(C)NC(=O)C1CC(=O)N(CC2CC2)C1 (stereo unspecified),-4.72%
13,O=C(CC1CC2(CCN(CC3CC3)CC2)Oc2ccccc21)NC1CC1 (stereo unspecified),8.5%
14,O=C1CO[C@H]2CN(Cc3ccc4c(c3)OCO4)C[C@H]2N1,0.801%
15,Cc1ccc(CNCc2cc(Br)c3c(c2)OCO3)cc1,5.35%
16,OCC1CCCN1c1cc(NCc2ccsc2)ncn1 (stereo unspecified),38.8%
17,O=C(Nc1cccnc1)N1CCC(n2ccc(C(F)(F)F)n2)CC1,-6.08%
18,Cc1cc2c(o1)CC(C)(C)CC2NC(=O)CNC(=O)C1CC1 (stereo unspecified),4.57%
